Read-outs that look alike come from different tables or passages of the source.
What was measured:
Type in all cases: cell-based
[1] = system: human polymorphonuclear neutrophils (hPMN); assay: Ca2+ flux assay in human neutrophils; conditions: for EC50: Homo sapiens, Polymorphonuclear neutrophil, read-out: hPMN EC50
How it was run: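 Neutrophils from healthy donors' blood, purified by dextran sedimentation, Histopaque 1077 gradient and hypotonic red-cell lysis (>95% pure, >98% viable). Cells in HBSS− with 10 mM HEPES were loaded with Fluo-4 AM (1.25 µg/mL final) for 30 min at 37 °C, then plated at 2 × 10^5 cells/well. Fluorescence (485/538 nm) read every 5 s for 240 s at room temperature. Peak change normalized to 5 nM fMLF. EC50 from 5–6-point nonlinear regression, three experiments.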

mouse Fpr2 = biological target: T1, mouse Fpr2 (Mus musculus, UniProt O88536); assay: Ca2+ flux assay in mFpr2-RBL cells; conditions: for mFpr2-RBL Efficacy: % of the response induced by 5 nM WKYMVm
T1 sequence (O88536 1-351): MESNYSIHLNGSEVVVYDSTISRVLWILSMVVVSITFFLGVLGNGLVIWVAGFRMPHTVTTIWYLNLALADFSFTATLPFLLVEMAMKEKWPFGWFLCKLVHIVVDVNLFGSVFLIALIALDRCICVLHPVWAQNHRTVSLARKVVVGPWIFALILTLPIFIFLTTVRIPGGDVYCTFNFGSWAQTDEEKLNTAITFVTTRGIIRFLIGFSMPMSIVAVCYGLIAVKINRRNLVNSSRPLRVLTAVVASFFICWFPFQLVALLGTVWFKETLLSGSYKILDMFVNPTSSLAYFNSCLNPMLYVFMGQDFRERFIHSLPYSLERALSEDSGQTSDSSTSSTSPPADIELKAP
How it was run: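 RBL-2H3 cells stably expressing mouse Fpr2, grown in DMEM with 20% FBS, 10 mM HEPES and G418. Fluo-4 AM loaded (1.25 µg/mL final, 30 min, 37 °C, dark) in HBSS− with HEPES, then resuspended in HBSS with HEPES at 2 × 10^5 cells/well. Fluorescence (485/538 nm) read every 5 s for 240 s at room temperature. Peak rise over baseline was taken and EC50 fitted from 5–6-point curves. Mean of three experiments.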

mouse Fpr1 = biological target: T2, mouse Fpr1 (Mus musculus, UniProt P33766); assay: Ca2+ flux assay in mFpr1-RBL cells; conditions: for mFpr1-RBL Efficacy: % of the response induced by 5 nM WKYMVm
T2 sequence (P33766 1-364): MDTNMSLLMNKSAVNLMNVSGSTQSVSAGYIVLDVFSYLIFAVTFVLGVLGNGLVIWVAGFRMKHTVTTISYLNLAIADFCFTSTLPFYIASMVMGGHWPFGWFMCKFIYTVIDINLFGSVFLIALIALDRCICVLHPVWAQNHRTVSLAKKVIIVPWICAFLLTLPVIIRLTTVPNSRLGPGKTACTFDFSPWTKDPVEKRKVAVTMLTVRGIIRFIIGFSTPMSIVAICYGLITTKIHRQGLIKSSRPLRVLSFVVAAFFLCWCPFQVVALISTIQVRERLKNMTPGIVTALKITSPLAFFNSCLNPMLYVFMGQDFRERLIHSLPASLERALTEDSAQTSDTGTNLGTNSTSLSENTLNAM
How it was run: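 RBL-2H3 cells carrying mouse Fpr1 were grown in DMEM with 20% FBS, 10 mM HEPES and G418 (250 µg/ml). Cells were loaded with Fluo-4 AM (1.25 µg/mL final, 30 min, 37 °C, dark) and plated at 2 × 10^5 cells/well. Fluorescence (485/538 nm) was read every 5 s for 240 s at room temperature after compound addition. Maximal rise over baseline normalized to 5 nM WKYMVm. EC50 from 5–6-point nonlinear fits, three experiments.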

FPR2 = biological target: T3, FPR2 (Homo sapiens, UniProt P25090); assay: Ca2+ flux assay in FPR2-HL60 cells; conditions: for EC50: HL-60 cells transfected with FPR2; for Emax: read-out: FPR2-HL60 Efficacy
T3 sequence (P25090 1-351): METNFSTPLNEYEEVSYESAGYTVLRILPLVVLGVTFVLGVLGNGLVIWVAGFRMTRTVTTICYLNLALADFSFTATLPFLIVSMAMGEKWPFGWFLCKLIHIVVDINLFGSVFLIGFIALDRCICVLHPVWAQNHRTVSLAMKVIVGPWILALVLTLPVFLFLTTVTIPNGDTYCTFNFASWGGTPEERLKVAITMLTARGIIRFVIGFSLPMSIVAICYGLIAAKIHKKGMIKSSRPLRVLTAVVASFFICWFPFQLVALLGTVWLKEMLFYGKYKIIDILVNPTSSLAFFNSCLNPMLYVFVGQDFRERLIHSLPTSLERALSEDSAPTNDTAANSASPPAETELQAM
How it was run: (§1)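 FPR1-, FPR2- or FPR3-transfected HL-60 cells grown in RPMI 1640 with 10% heat-inactivated FCS, 10 mM HEPES and G418 (1 mg/mL). Cells loaded with Fluo-4 AM (1.25 µg/mL final) for 30 min at 37 °C in the dark, then 2 × 10^5 cells/well. Fluorescence (ex 485/em 538 nm) read every 5 s for 240 s at room temperature. Peak rise over baseline normalized to 5 nM fMLF (FPR1) or 5 nM WKYMVm (FPR2, FPR3). EC50 from 5–6-point nonlinear fits, three independent experiments.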

human neutrophils = assay: Cell migration; conditions: Neutrophil, 1 h, read-out: EC50 in migration assay
How it was run: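 Human neutrophils at 2 × 10^6 cells/mL in HBSS with 2% FBS, placed above a 5.0 µm polycarbonate membrane. Lower wells held test compound, DMSO (negative control) or 1 nM fMLF (positive control). Migration ran 60 min at 37 °C, 5% CO2. Migrated cells counted by ATP luminescence against neutrophil standard curves and expressed as % of spontaneous migration. EC50 from 5–6-point nonlinear fits; mean ± SD, three donors.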

[2] = system: mouse polymorphonuclear neutrophils (mPMN); assay: Ca2+ flux assay in mouse neutrophils; conditions: for mPMN Efficacy: % of the response induced by 5 nM WKYMVm; for EC50: read-out: mPMN EC50
How it was run: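 Neutrophils taken from BALB/c mouse tibia and femur bone marrow. Isolated on a 45/50/55/62/81% Percoll gradient (1600g, 30 min, 10 °C), then Histopaque 1119 to remove red cells, and kept in HBSS−. Ca2+ fluorescence (485/538 nm) monitored every 5 s for 240 s at room temperature after compound addition. Maximal change over baseline normalized to 5 nM WKYMVm. EC50 from 5–6-point nonlinear regression, three independent experiments.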

FPR3 = biological target: T4, FPR3 (Homo sapiens, UniProt P25089); assay: Ca2+ flux assay in FPR3-HL60 cells; conditions: for FPR3-HL60 Efficacy: % of the response induced by 5 nM WKYMVm
T4 sequence (P25089 1-353): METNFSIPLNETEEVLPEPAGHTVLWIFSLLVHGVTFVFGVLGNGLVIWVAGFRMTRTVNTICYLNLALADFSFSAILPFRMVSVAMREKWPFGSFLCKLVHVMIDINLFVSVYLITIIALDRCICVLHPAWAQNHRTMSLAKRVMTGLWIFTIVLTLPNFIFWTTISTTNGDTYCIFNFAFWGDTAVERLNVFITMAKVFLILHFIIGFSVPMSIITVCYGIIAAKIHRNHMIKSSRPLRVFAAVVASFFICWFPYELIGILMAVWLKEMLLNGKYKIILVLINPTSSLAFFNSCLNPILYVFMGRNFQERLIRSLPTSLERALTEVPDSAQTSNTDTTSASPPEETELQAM
How it was run: as §1

FPR1 = biological target: T5, FPR1 (Homo sapiens, UniProt P21462); assay: Ca2+ flux assay in FPR1-HL60 cells; conditions: for Emax: read-out: FPR1-HL60 Efficacy
T5 sequence (P21462 1-350): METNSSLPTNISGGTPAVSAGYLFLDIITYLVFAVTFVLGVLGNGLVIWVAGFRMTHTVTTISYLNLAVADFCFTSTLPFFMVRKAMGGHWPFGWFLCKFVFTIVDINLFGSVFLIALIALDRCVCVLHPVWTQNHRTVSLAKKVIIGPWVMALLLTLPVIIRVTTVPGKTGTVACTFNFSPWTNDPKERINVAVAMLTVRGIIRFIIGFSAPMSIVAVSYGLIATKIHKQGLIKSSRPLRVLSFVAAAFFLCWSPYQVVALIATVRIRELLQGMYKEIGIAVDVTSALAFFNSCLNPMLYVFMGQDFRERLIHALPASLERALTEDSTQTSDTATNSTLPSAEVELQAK
How it was run: as §1

[3] = Mus musculus, Polymorphonuclear neutrophil
[4] = % of the response induced by 5 nM fMLF

| Compound | EC50 [1] [nM] | EC50 (mouse Fpr2) [nM] | mFpr2-RBL Efficacy (mouse Fpr2) [%] | EC50 (mouse Fpr1) [nM] | mFpr1-RBL Efficacy (mouse Fpr1) [%] | EC50 (FPR2; FPR2-HL60 EC50, Ca2+ flux) [nM] | Emax (FPR2) [%] | EC50 (human neutrophils) [nM] | mPMN Efficacy [2] [%] | EC50 [2, 3] [nM] | EC50 (FPR3) [nM] | FPR3-HL60 Efficacy (FPR3) [%] | EC50 (FPR1) [nM] | Emax (FPR1) [%] | other results |
| --- | --- | --- | --- | --- | --- | --- | --- | --- | --- | --- | --- | --- | --- | --- | --- |
| COc1ccc(Nc2c(-c3ccn(C)n3)c(C)nn(CC(=O)Nc3ccc(Br)cc3)c2=O)cc1 [Compound 27b, N-(4-Bromophenyl)-2-[5-(4-methoxyphenylamino)-3-methyl-4-(1-methyl-1H-pyrazol-3-yl)-6-oxo-6H-pyridazin-1-yl]acetamide] | 300 ± 44 | 18300 ± 3800 | 35 | 18500 ± 4100 | 25 | 35 ± 100 | 120 | 450 ± 170 | 80 | 6000 ± 1900 | 670 ± 220 | 110 | 4000 ± 890 | 115 | – |
| C=Cc1c(C)nn(CC(=O)Nc2ccc(Br)cc2)c(=O)c1Nc1cccc(OC)c1 [Compound 15, N-(4-Bromophenyl)-2-[5-(3-methoxyphenylamino)-3-methyl-6-oxo-4-vinylpyridazin-1(6H)-yl]acetamide] | 840 ± 180 | – | – | – | – | 110 ± 14 | 105 | 1200 ± 240 | 30 | 22800 ± 6400 | 6000 ± 2100 | 75 | 230 ± 70 | 120 | – |
| Cc1nn(CC(=O)Nc2ccc(Br)cc2)c(=O)c(N)c1C(=O)C=CN(C)C [Compound 24] | 9300 ± 2300 | 9400 ± 2700 | 65 | 6700 ± 2100 | 55 | 5700 ± 2300 | 50 | – | 50 | 13500 ± 3700 | – | – | 5100 ± 1700 | 120 | – |
| 1-[(4-Bromophenylcarbamoyl)-methyl]-5-(3-methoxyphenylamino)-1,6-dihydro-3-methyl-6-oxopyridazine-4-carboxylate [Compound 20] | – | – | – | – | 50 | – | – | – | 100 | – | – | 75 | – | – | hPMN Efficacy [1, 4]: 155%; EC50 (mouse Fpr1; read-out: mFpr1-RBL EC50, Ca2+ flux, RBL cells transfected with mouse Fpr1): 4700 ± 1300 nM; FPR2-HL60 Efficacy (FPR2; % of the response induced by 5 nM WKYMVm): 115%; EC50 (FPR2; read-out: FPR2-HL60 EC50, Ca2+ flux): 3100 ± 780 nM; EC50 ([2]; Ca2+ flux, mouse bone marrow neutrophils): 1000 ± 340 nM; EC50 (FPR3; read-out: FPR3-HL60 EC50, Ca2+ flux, HL-60 cells transfected with FPR3): 17100 ± 4300 nM; FPR1-HL60 Efficacy (FPR1; [4]): 130%; EC50 (FPR1; read-out: FPR1-HL60 EC50, Ca2+ flux, HL-60 cells transfected with FPR1): 600 ± 100 nM |
| COc1cccc(Nc2c(-c3ccn(C)n3)c(C)nn(CC(=O)Nc3ccc(Br)cc3)c2=O)c1 [Compound 27a, N-(4-Bromophenyl)-2-[5-(3-methoxyphenylamino)-3-methyl-4-(1-methyl-1H-pyrazol-3-yl)-6-oxo-6H-pyridazin-1-yl]acetamide] | 590 ± 210 | – | – | – | – | 590 ± 180 | 90 | 1100 ± 220 | – | – | – | – | 3600 ± 280 | 130 | – |
| COc1cccc(Nc2c(C(C)=O)c(C)nn(CC(=O)Nc3ccc(Br)cc3)c2=O)c1 [Compound 8a, 2-[4-Acetyl-5-(3-methoxyphenylamino)-3-methyl-6-oxopyridazin-1(6H)-yl]-N-(4-bromophenyl)acetamide] | 36 ± 7 | – | – | – | – | – | 60 | 2200 ± 510 | – | – | 210 ± 44 | 150 | – | 185 | – |

— PMC5055850 (Bioorganic & medicinal chemistry, 2016)
